Eleven molecules from ChEMBL document CHEMBL1158962, “Isolation and characterization of two antimicrobial agents from mace (Myristica fragrans)” (1991) can be followed below.

≈ marks a conversion by molar mass, not a printed value.

What all share (assay type): functional
Experiment [1] relates to Staphylococcus aureus. The experiment is described as follows: Antimicrobial activity against Staphylococcus aureus NCTC 6571 after 24 hrs by agar dilution method. The following applies: NCTC 6571, 24 h. Summed up:
(§1)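 Agar dilution. Each test substance was first taken at 320 µg per 0.1 ml DMSO, mixed with 10 ml warm nutrient agar (45-50°) and left to set. NCTC bacteria were streaked radially and incubated at 37°. MIC was the lowest drug concentration showing no growth, read at 24 h and at 48 h. Chloramphenicol was the positive control.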
(In general: In agar dilution, organisms are placed on agar that contains the substance at set levels.)

Experiment [2] has as its system Bacillus subtilis. The experiment is described as follows: Antimicrobial activity against Bacillus subtilis NCTC 10400 after 24 hrs by agar dilution method. The following applies: NCTC 10400, 24 h. The method, boiled down: as §1
For experiment [3], the system named is Enterococcus durans. Briefly: Antimicrobial activity against Streptococcus durans NCTC 8307 after 24 hrs by agar dilution method. The conditions noted are these: NCTC 8307, 24 h. Summed up: as §1
Experiment [4] has as its system Candida albicans. The experiment is described as follows: Antimicrobial activity against Candida albicans 3153 after 24 hrs by agar dilution method. Summed up: (§2)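 Agar dilution. Each test substance was first taken at 320 µg per 0.1 ml DMSO, mixed with 10 ml warm nutrient agar (45-50°) and left to set. C. albicans strains were streaked radially and incubated at 30°. MIC was the lowest drug concentration with no growth, read at 24 h and at 48 h. Nystatin was the positive control.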

For experiment [5], the system named is Candida albicans. The experiment is described as follows: Antimicrobial activity against Candida albicans 3110 after 24 hrs by agar dilution method. The method, boiled down: as §2
The test system of experiment [6] is Candida albicans. The experiment is described as follows: Antimicrobial activity against Candida albicans ATCC 12301 after 24 hrs by agar dilution method. Summed up: as §2
The test system of experiment [7] is Staphylococcus aureus. Briefly: Antimicrobial activity against Staphylococcus aureus NCTC 6571 after 48 hrs by agar dilution method. The conditions noted are these: NCTC 6571, 48 h. Summed up: as §1
In experiment [8] the test system is Bacillus subtilis. The experiment is described as follows: Antimicrobial activity against Bacillus subtilis NCTC 10400 after 48 hrs by agar dilution method. The following applies: NCTC 10400, 48 h. The method, boiled down:
as §1

In experiment [9] the test system is Enterococcus durans. The experiment is described as follows: Antimicrobial activity against Streptococcus durans NCTC 8307 after 48 hrs by agar dilution method. The conditions noted are these: NCTC 8307, 48 h. The method, boiled down: as §1
The test system of experiment [10] is Candida albicans. Briefly: Antimicrobial activity against Candida albicans 3153 after 48 hrs by agar dilution method. The method, boiled down:
as §2

Experiment [11] has as its system Candida albicans. The experiment is described as follows: Antimicrobial activity against Candida albicans 3110 after 48 hrs by agar dilution method. Summed up: as §2
Experiment [12] concerns Candida albicans. Briefly: Antimicrobial activity against Candida albicans ATCC 12301 after 48 hrs by agar dilution method. The method, boiled down:
as §2

Setting [13] is: Candida albicans, 3153, 24 h, read-out: MIC.
The mark [14] stands for this setting: ATCC 10231, 24 h, in the assay text read “ATCC 10231” for “ATCC 12301”.
Setting [15] is: ATCC 10231, 48 h, in the assay text read “ATCC 10231” for “ATCC 12301”.
Setting [16] is: Candida albicans, 3110, 24 h, read-out: MIC.
Where [17] appears, read: ATCC 10231, 24 h, in the assay text read “ATCC 10231” for “ATCC 12301”, read-out: MIC.
Where [18] appears, read: Candida albicans, 3153, 48 h, read-out: MIC.
[19] abbreviates: Candida albicans, 3110, 48 h, read-out: MIC.
Setting [20] is: ATCC 10231, 48 h, in the assay text read “ATCC 10231” for “ATCC 12301”, read-out: MIC.

For `Oc1ccc(CCCCCCCCC(O)c2c(O)cccc2O)cc1` (centres undefined), the MIC was 8 µg/mL (≈ 23.2 µM) with Staphylococcus aureus [1] (read-out: MIC); 4 µg/mL (≈ 11.6 µM) with Bacillus subtilis [2] (read-out: MIC); 8 µg/mL (≈ 23.2 µM) in the experiment with Enterococcus durans [3] (read-out: MIC); 32 µg/mL (≈ 92.9 µM) with Candida albicans [4] (setting [13]); more than 32 µg/mL in the experiment on Candida albicans [5] (Candida albicans, 3110, 24 h); more than 32 µg/mL against Candida albicans [6] (setting [14]). The MIC in the experiment on Staphylococcus aureus [7] (read-out: MIC) was 16 µg/mL (≈ 46.5 µM); with Bacillus subtilis [8] (read-out: MIC), 4 µg/mL (≈ 11.6 µM); in the experiment with Enterococcus durans [9] (read-out: MIC) it was 16 µg/mL (≈ 46.5 µM); in the experiment on Candida albicans [10] (Candida albicans, 3153, 48 h), more than 32 µg/mL; in the experiment with Candida albicans [11] (Candida albicans, 3110, 48 h), more than 32 µg/mL; against Candida albicans [12] (setting [15]), more than 32 µg/mL.
As for `CC(=O)c1c(O)cccc1O`, the MIC is more than 32 µg/mL in the experiment on Staphylococcus aureus [1]; more than 32 µg/mL against Bacillus subtilis [2]; more than 32 µg/mL in the experiment with Enterococcus durans [3]; more than 32 µg/mL in the experiment with Candida albicans [4] (Candida albicans, 3153, 24 h); less than 32 µg/mL in the experiment with Candida albicans [5] (setting [16]); more than 32 µg/mL in the experiment on Candida albicans [6] (setting [14]).
Consider NYSTATIN, for which the minimal inhibitory concentration (MIC) in the experiment on Candida albicans [4] is 2 µg/mL; in the experiment with Candida albicans [5] it was 2 µg/mL; in the experiment on Candida albicans [6] it was 2 µg/mL; against Candida albicans [10], 4 µg/mL; with Candida albicans [11], 4 µg/mL; with Candida albicans [12] it was 4 µg/mL.
Take `O=C(N[C@H](CO)[C@H](O)c1ccc([N+](=O)[O-])cc1)C(Cl)Cl` [CHLORAMPHENICOL]: the MIC was 4 µg/mL (≈ 12.4 µM) with Staphylococcus aureus [1] (read-out: MIC); 4 µg/mL (≈ 12.4 µM) with Bacillus subtilis [2] (read-out: MIC); 1 µg/mL (≈ 3.09 µM) in the experiment on Enterococcus durans [3] (read-out: MIC); 4 µg/mL (≈ 12.4 µM) in the experiment on Staphylococcus aureus [7] (read-out: MIC); 4 µg/mL (≈ 12.4 µM) in the experiment with Bacillus subtilis [8] (read-out: MIC); 4 µg/mL (≈ 12.4 µM) with Enterococcus durans [9] (read-out: MIC).
As for `O=C(CCCCCCCCc1ccc(O)cc1)c1c(O)cccc1O` [MALABARICONE B], the MIC in the experiment on Staphylococcus aureus [1] (read-out: MIC) is 1 µg/mL (≈ 2.92 µM); in the experiment with Bacillus subtilis [2] (read-out: MIC), 1 µg/mL (≈ 2.92 µM); in the experiment with Enterococcus durans [3] (read-out: MIC) it was 1 µg/mL (≈ 2.92 µM); in the experiment on Candida albicans [4] (setting [13]), 4 µg/mL (≈ 11.7 µM); in the experiment with Candida albicans [5] (setting [16]), 8 µg/mL (≈ 23.4 µM); in the experiment with Candida albicans [6] (setting [17]), 16 µg/mL (≈ 46.7 µM). Moreover, the MIC with Staphylococcus aureus [7] (read-out: MIC) came out at 1 µg/mL (≈ 2.92 µM); in the experiment with Bacillus subtilis [8] (read-out: MIC) it was 1 µg/mL (≈ 2.92 µM); in the experiment with Enterococcus durans [9] (read-out: MIC), 2 µg/mL (≈ 5.84 µM); with Candida albicans [10] (setting [18]) it was 8 µg/mL (≈ 23.4 µM); in the experiment with Candida albicans [11] (setting [19]) it was 8 µg/mL (≈ 23.4 µM); in the experiment on Candida albicans [12] (setting [20]) it was 16 µg/mL (≈ 46.7 µM).
In the case of `O=C(CCCCCCCCc1ccc(O)c(O)c1)c1c(O)cccc1O` [MALABARICONE C], the MIC was 4 µg/mL (≈ 11.2 µM) with Staphylococcus aureus [1] (read-out: MIC); 2 µg/mL (≈ 5.58 µM) in the experiment on Bacillus subtilis [2] (read-out: MIC); 4 µg/mL (≈ 11.2 µM) in the experiment with Enterococcus durans [3] (read-out: MIC); 8 µg/mL (≈ 22.3 µM) in the experiment with Candida albicans [4] (setting [13]); 8 µg/mL (≈ 22.3 µM) in the experiment with Candida albicans [5] (setting [16]); 32 µg/mL (≈ 89.3 µM) with Candida albicans [6] (setting [17]). Also, the minimal inhibitory concentration (MIC) with Staphylococcus aureus [7] (read-out: MIC) stood at 8 µg/mL (≈ 22.3 µM); in the experiment with Bacillus subtilis [8] (read-out: MIC), 2 µg/mL (≈ 5.58 µM); with Enterococcus durans [9] (read-out: MIC), 8 µg/mL (≈ 22.3 µM); in the experiment on Candida albicans [10] (setting [18]) it was 8 µg/mL (≈ 22.3 µM); in the experiment on Candida albicans [11] (setting [19]) it was 8 µg/mL (≈ 22.3 µM); in the experiment with Candida albicans [12] (setting [20]), 32 µg/mL (≈ 89.3 µM).
For the molecule `COc1ccc(CCCCCCCCC(=O)c2c(OC)cccc2OC)cc1`, the MIC against Staphylococcus aureus [1] was more than 32 µg/mL; against Bacillus subtilis [2], more than 32 µg/mL; in the experiment with Enterococcus durans [3] it was more than 32 µg/mL; in the experiment with Candida albicans [4] (setting [13]), less than 32 µg/mL; in the experiment with Candida albicans [5] (Candida albicans, 3110, 24 h) it was more than 32 µg/mL; in the experiment with Candida albicans [6] (setting [17]), less than 32 µg/mL.
Take `COc1ccc(CCCCCCCCC(=O)c2c(O)cccc2OC)cc1`: the MIC against Staphylococcus aureus [1] is more than 32 µg/mL; with Bacillus subtilis [2] it was more than 32 µg/mL; in the experiment on Enterococcus durans [3] it was more than 32 µg/mL; in the experiment with Candida albicans [4] (setting [13]), less than 32 µg/mL; in the experiment with Candida albicans [5] (Candida albicans, 3110, 24 h) it was more than 32 µg/mL; in the experiment on Candida albicans [6] (setting [17]), less than 32 µg/mL.
`COc1cccc(O)c1C(=O)CCCCCCCCc1ccc(O)cc1`: the MIC is 4 µg/mL (≈ 11.2 µM) with Staphylococcus aureus [1] (read-out: MIC); 4 µg/mL (≈ 11.2 µM) with Bacillus subtilis [2] (read-out: MIC); 2 µg/mL (≈ 5.61 µM) in the experiment with Enterococcus durans [3] (read-out: MIC); more than 32 µg/mL against Candida albicans [4] (Candida albicans, 3153, 24 h); more than 32 µg/mL in the experiment on Candida albicans [5] (Candida albicans, 3110, 24 h); more than 32 µg/mL in the experiment with Candida albicans [6] (setting [14]). The MIC in the experiment with Staphylococcus aureus [7] (read-out: MIC), with Bacillus subtilis [8] (read-out: MIC) and in the experiment on Enterococcus durans [9] (read-out: MIC) was 4 µg/mL (≈ 11.2 µM) in each case.
Consider `COc1cccc(OC)c1C(=O)CCCCCCCCc1ccc(O)cc1`, for which the minimal inhibitory concentration (MIC) in the experiment on Staphylococcus aureus [1] (read-out: MIC) was 32 µg/mL (≈ 86.4 µM); against Bacillus subtilis [2], more than 32 µg/mL; against Enterococcus durans [3], more than 32 µg/mL; in the experiment on Candida albicans [4] (Candida albicans, 3153, 24 h), more than 32 µg/mL; with Candida albicans [5] (setting [16]), less than 32 µg/mL; in the experiment on Candida albicans [6] (setting [17]) it was less than 32 µg/mL. The MIC is more than 32 µg/mL in the experiment on Staphylococcus aureus [7]; more than 32 µg/mL with Bacillus subtilis [8]; more than 32 µg/mL against Enterococcus durans [9]; more than 32 µg/mL in the experiment with Candida albicans [10] (Candida albicans, 3153, 48 h); more than 32 µg/mL against Candida albicans [11] (Candida albicans, 3110, 48 h); more than 32 µg/mL against Candida albicans [12] (setting [15]).
For `Oc1ccc(CCCCCCCCCc2c(O)cccc2O)cc1`, the MIC with Staphylococcus aureus [1] (read-out: MIC) is 4 µg/mL (≈ 12.2 µM); in the experiment with Bacillus subtilis [2] (read-out: MIC), 4 µg/mL (≈ 12.2 µM); with Enterococcus durans [3] (read-out: MIC), 4 µg/mL (≈ 12.2 µM); in the experiment with Candida albicans [4] (setting [13]), 8 µg/mL (≈ 24.4 µM); with Candida albicans [5] (setting [16]), 8 µg/mL (≈ 24.4 µM); with Candida albicans [6] (setting [17]), 16 µg/mL (≈ 48.7 µM). For the same molecule, the MIC in the experiment with Staphylococcus aureus [7] (read-out: MIC) worked out at 4 µg/mL (≈ 12.2 µM); in the experiment with Bacillus subtilis [8] (read-out: MIC), 4 µg/mL (≈ 12.2 µM); in the experiment with Enterococcus durans [9] (read-out: MIC), 8 µg/mL (≈ 24.4 µM); with Candida albicans [10] (setting [18]), 8 µg/mL (≈ 24.4 µM); with Candida albicans [11] (setting [19]), 8 µg/mL (≈ 24.4 µM); with Candida albicans [12] (setting [20]), 16 µg/mL (≈ 48.7 µM).

One may read the MIC as the smallest concentration in the dilution series that meets the test's criterion for growth inhibition.
